Assay results: ChEMBL document CHEMBL2331506, “Design, synthesis, antiviral and cytostatic evaluation of novel isoxazolidine nucleotide analogues with a carbamoyl linker” (Bioorg Med Chem, 2013)
pIC50: −log10 of the molar value. Calls of active or inactive are those of the source.

Experiments:
K562 = test: Cytotoxicity against human K562 cells; assay type: functional, cell-based
HeLa [1] = test: Cytotoxicity against human HeLa cells; assay type: functional, cell-based
CCRF-CEM = test: Cytostatic activity against human CEM cells assessed as inhibition of cell proliferation after 72 hrs by Coulter counter analysis; assay type: functional, cell-based
Summary of the method: (§1)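 Each well received (5–7.5) × 10^4 tumor cells plus compound. L1210 cells grew 48 h and CEM and HeLa cells grew 72 h, at 37 °C in humidified CO2. Cells were then counted electronically, and IC50 was taken as the concentration inhibiting proliferation by 50%.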

Feline coronavirus = test: Antiviral activity against Feline coronavirus infected in cat CRFK cells assessed as reduction of virus-induced cytopathogenicity at 250 uM; assay type: functional, organism-based
[2] = test system: Vesicular stomatitis virus; test: Antiviral activity against Vesicular stomatitis virus infected in human HeLa cells assessed as reduction of virus-induced cytopathogenicity at 250 uM; assay type: functional, organism-based
Summary of the method: (§2)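 Confluent cell monolayers were infected with 100 CCID50 of virus while exposed to varying compound concentrations. Cytopathicity was scored once it was complete in untreated infected controls. EC50 was taken as the concentration that reduced virus-induced cytopathogenicity by 50%.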

Coxsackievirus B4 = test: Antiviral activity against Coxsackievirus B4 infected in african green monkey Vero cells assessed as reduction of virus-induced cytopathogenicity at 250 uM; assay type: functional, organism-based
Summary of the method: (§3)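 Confluent monolayers (HEL fibroblasts, Vero, or HeLa cells as listed) were infected with 100 CCID50 of virus in the presence of varying compound concentrations. Virus-induced cytopathicity or plaque formation was scored once cytopathicity was complete in untreated infected controls. EC50 was taken as the concentration reducing cytopathogenicity or plaque formation by 50%.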

Human alphaherpesvirus 1 [3] = test: Antiviral activity against thymidine kinase-deficient, ACV-resistant Herpes simplex virus 1 KOS infected in human HEL cells assessed as reduction of virus-induced cytopathogenicity at 250 uM; assay type: functional, organism-based; summary of the method: as §2
[4] = test system: Human immunodeficiency virus 1; test: Antiviral activity against Human immunodeficiency virus 1 3B infected in human CEM cells assessed as reduction of virus-induced giant cell formation at 250 uM after 4 to 5 days; assay type: functional, organism-based; conditions: CCRF-CEM
Summary of the method: (§4)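 CEM cells at 3 × 10^5 cells/mL were infected with HIV at 100 CCID50 per mL in the presence of compound dilutions. They were held 4–5 days at 37 °C in humidified CO2. Syncytium (giant cell) formation was scored microscopically, and EC50 was taken as the concentration inhibiting giant cell formation by 50%.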

Human alphaherpesvirus 1 [5] = test: Antiviral activity against Herpes simplex virus 1 KOS infected in human HEL cells assessed as reduction of virus-induced cytopathogenicity at 250 uM; assay type: functional, organism-based; summary of the method: as §3
Sindbis virus = test: Antiviral activity against Sindbis virus infected in african green monkey Vero cells assessed as reduction of virus-induced cytopathogenicity at 250 uM; assay type: functional, organism-based; summary of the method: as §3
Human alphaherpesvirus 2 = test: Antiviral activity against Herpes simplex virus 2 G infected in human HEL cells assessed as reduction of virus-induced cytopathogenicity at 250 uM; assay type: functional, organism-based; conditions: strain G; summary of the method: as §3
Felid alphaherpesvirus 1 = test: Antiviral activity against Feline herpes virus infected in cat CRFK cells assessed as reduction of virus-induced cytopathogenicity at 250 uM; assay type: functional, organism-based
Punta Toro virus = test: Antiviral activity against Punta Toro virus infected in african green monkey Vero cells assessed as reduction of virus-induced cytopathogenicity at 250 uM; assay type: functional, organism-based; summary of the method: as §3
[6] = test system: Vesicular stomatitis virus; test: Antiviral activity against Vesicular stomatitis virus infected in human HEL cells assessed as reduction of virus-induced cytopathogenicity at 250 uM; assay type: functional, organism-based; summary of the method: as §2
[7] = test system: Human immunodeficiency virus 2; test: Antiviral activity against Human immunodeficiency virus 2 ROD infected in human CEM cells assessed as reduction of virus-induced giant cell formation at 250 uM after 4 to 5 days; assay type: functional, organism-based; conditions: CCRF-CEM; summary of the method: as §4
[8] = test system: Mammalian orthoreovirus 1; test: Antiviral activity against Reovirus 1 infected in african green monkey Vero cells assessed as reduction of virus-induced cytopathogenicity at 250 uM; assay type: functional, organism-based; summary of the method: as §3
[9] = test system: Respiratory syncytial virus; test: Antiviral activity against Respiratory syncytial virus long infected in human HeLa cells assessed as reduction of virus-induced cytopathogenicity at 250 uM; assay type: functional, organism-based; summary of the method: as §3
Influenza A virus [10] = test: Antiviral activity against Influenza A virus H3N2 infected in dog MDCK cells assessed as reduction of virus-induced cytopathogenicity at 250 uM; assay type: functional, organism-based; summary of the method: as §2
Influenza B virus = test: Antiviral activity against Influenza B virus infected in dog MDCK cells assessed as reduction of virus-induced cytopathogenicity at 250 uM; assay type: functional, organism-based; summary of the method: as §2
Influenza A virus [11] = test: Antiviral activity against Influenza A virus H1N1 infected in dog MDCK cells assessed as reduction of virus-induced cytopathogenicity at 250 uM; assay type: functional, organism-based; summary of the method: as §2
Human respirovirus 3 = test: Antiviral activity against Parainfluenza virus 3 infected in african green monkey Vero cells assessed as reduction of virus-induced cytopathogenicity at 250 uM; assay type: functional, organism-based; summary of the method: as §3
MDCK = test: Cytotoxicity against dog MDCK cells assessed as alteration of cell morphology up to 100 uM by microscopic analysis; assay type: cell-based, Canis lupus familiaris
Summary of the method: (§5)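 Uninfected host-cell cultures were exposed to compound and examined by microscopy. Cytotoxicity was expressed as the minimum cytotoxic concentration (MCC) causing a microscopically detectable alteration of normal cell morphology.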

L1210 = test: Cytostatic activity against mouse L1210 cells assessed as inhibition of cell proliferation after 48 hrs by Coulter counter analysis; assay type: functional, cell-based; conditions: L1210, 48 h; summary of the method: as §1
HEL = test: Cytotoxicity against human HEL cells assessed as alteration of cell morphology up to 100 uM by microscopic analysis; assay type: cell-based; summary of the method: as §5
HeLa [12] = test: Cytostatic activity against human HeLa cells assessed as inhibition of cell proliferation after 72 hrs by Coulter counter analysis; assay type: functional, cell-based; summary of the method: as §1
HeLa [13] = test: Cytotoxicity against human HeLa cells assessed as alteration of cell morphology up to 100 uM by microscopic analysis; assay type: cell-based; summary of the method: as §5
[14] = Cytotoxicity against cat CRFK cells assessed as alteration of cell morphology up to 100 uM by microscopic analysis; assay type: cell-based, Felis catus; summary of the method: as §5
Vero = test: Cytotoxicity against african green monkey Vero cells assessed as alteration of cell morphology up to 100 uM by microscopic analysis; assay type: cell-based; conditions: chlorocebus sabaeus; summary of the method: as §5

CCOP(=O)(OCC)C1CC(c2ccc3ccccc3c2)ON1C (stereo not given)
4.05: pIC50 (K562)

CCOP(=O)(OCC)C1CC(c2cccc3ccccc23)ON1C (stereo not given)
4.30: pIC50 (HeLa [1])

CCOP(=O)(OCC)[C@H]1C[C@H](C(=O)Nc2cccc(Br)c2)ON1C (racemic)
3.74: pIC50 (HeLa [12])
≤ 3.60: pIC50 (CCRF-CEM)
inactive: inhibition (Feline coronavirus) | inhibition [2] | inhibition (Coxsackievirus B4) | inhibition (Human alphaherpesvirus 1 [3]) | inhibition [4] | inhibition (Human alphaherpesvirus 1 [5]) | inhibition (Sindbis virus) | inhibition (Human alphaherpesvirus 2) | inhibition (Felid alphaherpesvirus 1) | inhibition (Punta Toro virus) | inhibition [6] | inhibition [7] | inhibition [8] | inhibition [9] | inhibition (Influenza A virus [10]) | inhibition (Influenza B virus) | inhibition (Influenza A virus [11]) | inhibition (Human respirovirus 3)
Non-toxic: Activity (MDCK) | Activity (HEL) | Activity (HeLa [13]) | Activity [14] | Activity (Vero)
< 3.60: pIC50 (L1210)

CCOP(=O)(OCC)[C@@H]1C[C@H](C(=O)Nc2ccc(C(C)=O)cc2)ON1C (racemic)
3.82: pIC50 (L1210)
3.64: pIC50 (CCRF-CEM)
inactive: inhibition (Feline coronavirus) | inhibition [2] | inhibition (Coxsackievirus B4) | inhibition (Human alphaherpesvirus 1 [3]) | inhibition [4] | inhibition (Human alphaherpesvirus 1 [5]) | inhibition (Sindbis virus) | inhibition (Human alphaherpesvirus 2) | inhibition (Felid alphaherpesvirus 1) | inhibition (Punta Toro virus) | inhibition [6] | inhibition [7] | inhibition [8] | inhibition [9] | inhibition (Influenza A virus [10]) | inhibition (Influenza B virus) | inhibition (Influenza A virus [11]) | inhibition (Human respirovirus 3)
3.68: pIC50 (HeLa [12])
Non-toxic: Activity (MDCK) | Activity (HEL) | Activity (HeLa [13]) | Activity [14] | Activity (Vero)

CCOP(=O)(OCC)[C@H]1C[C@H](C(=O)Nc2ccc(Br)cc2)ON1C (mixture of isomers)
Non-toxic: Activity (MDCK) | Activity (HEL) | Activity (HeLa [13]) | Activity [14] | Activity (Vero)
inactive: inhibition (Feline coronavirus) | inhibition [2] | inhibition (Coxsackievirus B4) | inhibition (Human alphaherpesvirus 1 [3]) | inhibition [4] | inhibition (Human alphaherpesvirus 1 [5]) | inhibition (Sindbis virus) | inhibition (Human alphaherpesvirus 2) | inhibition (Felid alphaherpesvirus 1) | inhibition (Punta Toro virus) | inhibition [6] | inhibition [7] | inhibition [8] | inhibition [9] | inhibition (Influenza A virus [10]) | inhibition (Influenza B virus) | inhibition (Influenza A virus [11]) | inhibition (Human respirovirus 3)
≤ 3.60: pIC50 (HeLa [12])
3.64: pIC50 (CCRF-CEM)
3.75: pIC50 (L1210)
